Measured values: ChEMBL document CHEMBL5678814, “Novel Mps1 Kinase Inhibitors with Potent Antitumor Activity” (Mol Cancer Ther, 2016)
Calls of active or inactive are those of the source. The rule behind the calls is not given here.

What was measured:
MSTO-211H = test: Antiproliferative activity against human MSTO-211H cells assessed as cell growth inhibition incubated for 96 hrs by crystal violet staining
RT-112 = test: Antiproliferative activity against human RT-112 cells assessed as cell growth inhibition incubated for 96 hrs by MTS assay; assay type: functional, cell-based; details: RT-112, 96 h
[1] = Synergistic antitumor activity against human MAXF 1384 cells xenografted female athymic NMRI mouse model assessed as MTD at 2 mg/kg,po administered twice daily intermittent for 2 days on/5 days off measured after 48 hrs treatment in the presence of paclitaxel relative to control; assay type: functional; details: time 9 day
SK-OV-3 = test: Antiproliferative activity against human SK-OV-3 cells assessed as cell growth inhibition incubated for 96 hrs by crystal violet staining; details: SK-OV-3, 96 h
NCI-H1299 = test: Antiproliferative activity against human NCI-H1299 cells assessed as cell growth inhibition incubated for 96 hrs by crystal violet staining; details: NCI-H1299, 96 h
NCI-H2452 = test: Antiproliferative activity against human NCI-H2452 cells assessed as cell growth inhibition incubated for 96 hrs by crystal violet staining; details: NCI-H2452, 96 h
A-375 = test: Antiproliferative activity against human A-375 cells assessed as cell growth inhibition incubated for 96 hrs by crystal violet staining; details: A-375, 96 h
TMD8 = test: Antiproliferative activity against human TMD8 cells assessed as cell growth inhibition incubated for 96 hrs by MTS assay; assay type: functional, cell-based; details: TMD8, 96 h
LoVo = test: Antiproliferative activity against human LoVo cells assessed as cell growth inhibition incubated for 96 hrs by crystal violet staining
RPMI-2650 = test: Antiproliferative activity against human RPMI-2650 cells assessed as cell growth inhibition incubated for 96 hrs by crystal violet staining; details: RPMI-2650, 96 h
A2780cis = details: Homo sapiens, dose 2.5 mg/kg, route po, time 7.0 day
HeLa = test: cells; details: Homo sapiens, 4 h
Malme-3M = test: Antiproliferative activity against human Malme-3M cells assessed as cell growth inhibition incubated for 96 hrs by crystal violet staining
[2] = Half life in male CD1 mouse plasma at 0.5 mg/kg, iv measured after 24 hrs by LC/-MS/MS analysis; assay type: ADME, organism-based
Summary of the method: (§1)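 Male CD1 mice received a single iv bolus of 0.5 mg/kg in 1% DMSO/99% plasma. Plasma was sampled at 2, 5, 15, 30 and 45 min and at 1, 2, 4, 6, 8 and 24 h, precipitated with ice-cold acetonitrile (1:5), and supernatants were run by LC/MS-MS. Parameters were estimated from plasma concentration data, with AUC by the log-linear trapezoidal rule.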

KM-H2 = test: Antiproliferative activity against human KM-H2 cells assessed as cell growth inhibition incubated for 96 hrs by MTS assay; assay type: functional, cell-based; details: KM-H2, 96 h
[3] = Volume of distribution at steady state in male CD1 mouse plasma at 0.5 mg/kg, iv measured after 24 hrs by LC/-MS/MS analysis; assay type: ADME, organism-based; details: read-out: Vdss
Summary of the method: as §1

SK-MEL3 = test: Antiproliferative activity against human SK-MEL3 cells assessed as cell growth inhibition incubated for 96 hrs by crystal violet staining; details: SK-MEL3, 96 h
[4] = biological target: Serine/threonine-protein kinase mTOR (Homo sapiens, UniProt P42345); test: Binding affinity to MTOR (unknown origin) assessed as dissociation constant
[5] = Clearance in male Wistar rat blood at 0.5 mg/kg, iv measured after 24 hrs by LC/-MS/MS analysis; assay type: ADME, organism-based
[6] = Antiproliferative activity against human HeLa-MaTu cells assessed as cell growth inhibition incubated for 96 hrs by crystal violet staining
MDA-MB-453 = test: Antiproliferative activity against human MDA-MB-453 cells assessed as cell growth inhibition incubated for 96 hrs by crystal violet staining; details: MDA-MB-453, 96 h
JJN-3 = test: Antiproliferative activity against human JJN-3 cells assessed as cell growth inhibition incubated for 96 hrs by crystal violet staining; details: JJN-3, 96 h
L-363 = test: Antiproliferative activity against human L-363 cells assessed as cell growth inhibition incubated for 96 hrs by crystal violet staining; details: L-363, 96 h
[7] = Synergistic antitumor activity against human LU387 cells xenografted female athymic NMRI mouse model assessed as MTD at 1 mg/kg,po administered twice daily intermittent for 2 days on/5 days off in the presence of paclitaxel relative to control; assay type: functional; details: time 7 day
U2OS = test: Antiproliferative activity against human U2OS cells assessed as cell growth inhibition incubated for 96 hrs by MTS assay; assay type: functional, cell-based
[8] = biological target: Mitogen-activated protein kinase 9 (Homo sapiens, UniProt P45984); test: Binding affinity to JNK2 (unknown origin) assessed as dissociation constant
[9] = biological target: Serine/threonine-protein kinase 38 (Homo sapiens, UniProt Q15208); test: Binding affinity to NDR1 (unknown origin) assessed as dissociation constant
IGROV-1 = test: Antiproliferative activity against human IGROV-1 cells assessed as cell growth inhibition incubated for 96 hrs by crystal violet staining; details: IGROV-1, 96 h
HCT-116 = test: Antiproliferative activity against human TP53 wildtype HCT-116 cells assessed as cell growth inhibition incubated for 96 hrs by crystal violet staining; details: HCT-116, 96 h
DU-145 = test: Antiproliferative activity against human DU-145 cells assessed as cell growth inhibition incubated for 96 hrs by MTS assay; assay type: functional, cell-based; details: DU-145, 96 h
SiHa = test: Antiproliferative activity against human SiHa cells assessed as cell growth inhibition incubated for 96 hrs by crystal violet staining
JeKo-1 = test: Antiproliferative activity against human JeKo-1 cells assessed as cell growth inhibition incubated for 96 hrs by MTS assay; assay type: functional, cell-based; details: JeKo-1, 96 h
Caov-3 cell line = test: Antiproliferative activity against human Caov-3 cell line assessed as cell growth inhibition incubated for 96 hrs by crystal violet staining; details: Caov-3, 96 h
MIA PaCa-2 = test: Antiproliferative activity against human MIA PaCa-2 cells assessed as cell growth inhibition incubated for 96 hrs by crystal violet staining; details: MIA PaCa-2, 96 h
[10] = Tmax in female NMRI mouse plasma at 1 mg/kg, po measured after 24 hrs by LC/-MS/MS analysis

Chain of Serine/threonine-protein kinase 38 (Q15208 whole entry): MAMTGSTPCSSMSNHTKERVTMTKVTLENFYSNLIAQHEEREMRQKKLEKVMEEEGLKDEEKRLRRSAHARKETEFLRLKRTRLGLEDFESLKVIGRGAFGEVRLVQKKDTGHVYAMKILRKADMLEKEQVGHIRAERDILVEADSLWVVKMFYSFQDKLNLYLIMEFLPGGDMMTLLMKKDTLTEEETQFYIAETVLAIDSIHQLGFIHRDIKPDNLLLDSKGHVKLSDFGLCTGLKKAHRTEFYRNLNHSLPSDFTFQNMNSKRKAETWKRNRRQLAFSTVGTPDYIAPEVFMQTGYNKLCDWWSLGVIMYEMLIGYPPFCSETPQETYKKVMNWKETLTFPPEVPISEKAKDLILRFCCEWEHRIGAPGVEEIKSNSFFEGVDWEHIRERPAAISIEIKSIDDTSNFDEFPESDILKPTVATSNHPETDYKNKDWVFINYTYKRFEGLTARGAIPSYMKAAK
Chain of Mitogen-activated protein kinase 9 (P45984 whole entry): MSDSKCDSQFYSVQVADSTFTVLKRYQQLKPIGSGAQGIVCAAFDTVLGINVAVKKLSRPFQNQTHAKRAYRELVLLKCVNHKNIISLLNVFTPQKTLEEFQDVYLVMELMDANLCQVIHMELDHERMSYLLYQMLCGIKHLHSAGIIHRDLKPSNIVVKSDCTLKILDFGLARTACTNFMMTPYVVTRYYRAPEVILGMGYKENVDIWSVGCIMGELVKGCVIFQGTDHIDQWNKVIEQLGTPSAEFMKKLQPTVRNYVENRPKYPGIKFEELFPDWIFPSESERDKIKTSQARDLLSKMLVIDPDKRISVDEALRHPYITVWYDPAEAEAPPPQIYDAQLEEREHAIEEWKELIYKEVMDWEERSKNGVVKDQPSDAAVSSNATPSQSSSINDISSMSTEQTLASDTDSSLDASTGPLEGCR

Question: What does the source list for `COc1cc(S(C)(=O)=O)ccc1Nc1nc2ccc(-c3ccc(NC(=O)[C@H](C)c4ccc(F)cc4)cc3)cn2n1` [BAY-1161909]?
Answer: IC50 (MSTO-211H): 70 nM; IC50 (RT-112): 83 nM; MED [1]: 80%; IC50 (SK-OV-3): 3700 nM; IC50 (NCI-H1299): 120 nM; IC50 (NCI-H2452): 120 nM; IC50 (A-375): 100 nM; IC50 (TMD8): 240 nM; IC50 (LoVo): 95 nM; IC50 (RPMI-2650): 51 nM; inhibition (A2780cis): Active; IC50 (HeLa): 56 nM; IC50 (Malme-3M): 200 nM; half-life [2]: 4.9 h; IC50 (KM-H2): 220 nM; Vd [3]: 3.4 L/kg; IC50 (SK-MEL3): 53 nM; Kd [4]: 40000 nM; clearance [5]: 3.17 mL/min/kg; IC50 [6]: 200 nM; IC50 (MDA-MB-453): > 3000 nM; IC50 (JJN-3): 100 nM; IC50 (L-363): 32 nM; MED [7]: 40%; IC50 (U2OS): 550 nM; Kd [8]: 160 nM; Kd [9]: 40000 nM; IC50 (IGROV-1): 240 nM; IC50 (HCT-116): 42 nM; IC50 (DU-145): 160 nM; IC50 (SiHa): 610 nM; IC50 (JeKo-1): 65 nM; IC50 (Caov-3 cell line): 98 nM; IC50 (MIA PaCa-2): 1000 nM; Tmax [10]: 4 h
